ChEMBL document CHEMBL1629439, “High-throughput identification of antibacterials against methicillin-resistant Staphylococcus aureus (MRSA) and the transglycosylase” (Bioorg Med Chem, 2010)
≈ marks a conversion by molar mass, not a printed value.

Experiments:
Staphylococcus aureus [1] = assay: Antimicrobial activity against methicillin-resistant Staphylococcus aureus isolate NTUH4722 after 18 to 24 hrs by alamar blue assay; type: functional
In short: (§1)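 Broth microdilution per NCCLS standard, Mueller-Hinton broth, 8-point twofold dilutions; exponentially growing cells at 5 10^5 cells/ml with compound, 18–24 h at 37 C; 20% Alamar blue added, fluorescence read; MIC90 taken as lowest concentration preventing at least 90% growth.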

Staphylococcus aureus [2] = assay: Antimicrobial activity against oxacillin- and methicillin-resistant Staphylococcus aureus isolate Sa-OXA-R2 after 18 to 24 hrs by alamar blue assay; type: functional; in short: as §1
[3] = tested on: Mycolicibacterium smegmatis; assay: Antimicrobial activity against Mycobacterium smegmatis BCRC 11565 after 18 to 24 hrs by alamar blue assay; type: functional; details: Mycolicibacterium smegmatis, BCRC 11565; read-out: MIC
In short: (§2)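 Broth microdilution per NCCLS in Mueller-Hinton broth, 8-point twofold dilutions, 384-well format. Exponential-phase cells at 5 × 10^5 cells/ml incubated with compound 18–24 h at 37 °C, then 20% Alamar blue added and fluorescence read. MIC90 taken as the lowest concentration preventing at least 90% bacterial growth.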

Staphylococcus aureus [4] = assay: Antimicrobial activity against methicillin-resistant Staphylococcus aureus ATCC 33592 after 18 to 24 hrs by alamar blue assay; type: functional; details: Staphylococcus aureus, ATCC 33592; read-out: MIC; in short: as §1
Pseudomonas aeruginosa = assay: Antimicrobial activity against Pseudomonas aeruginosa ATCC 25619 after 18 to 24 hrs by alamar blue assay; type: functional; details: Pseudomonas aeruginosa, ATCC 25619; read-out: MIC; in short: as §2
Staphylococcus aureus [5] = assay: Antimicrobial activity against Staphylococcus aureus ATCC 29213 after 18 to 24 hrs by alamar blue assay
Acinetobacter baumannii = assay: Antimicrobial activity against Acinetobacter baumannii ATCC 49139 after 18 to 24 hrs by alamar blue assay; type: functional; details: Acinetobacter baumannii, ATCC 49139; read-out: MIC; in short: as §2
Bacillus subtilis = assay: Antimicrobial activity against Bacillus subtilis ATCC 23857 after 18 to 24 hrs by alamar blue assay; type: functional; in short: as §2
Escherichia coli = assay: Antimicrobial activity against Escherichia coli ATCC […] after 18 to 24 hrs by alamar blue assay; type: functional; details: Escherichia coli; read-out: MIC; in short: as §2
[6] = tested on: Stenotrophomonas maltophilia; assay: Antimicrobial activity against Stenotrophomonas maltophilia ATCC 13637 after 18 to 24 hrs by alamar blue assay; type: functional; details: Stenotrophomonas maltophilia, ATCC 13637; read-out: MIC; in short: as §2
Serratia marcescens = assay: Antimicrobial activity against Serratia marcescens ATCC 14756 after 18 to 24 hrs by alamar blue assay; type: functional; details: Serratia marcescens, ATCC 14756; read-out: MIC; in short: as §2

Structure (SMILES)	MIC (Staphylococcus aureus [1]) [µg/mL]	MIC (Staphylococcus aureus [2]) [µg/mL]	MIC [3] [µg/mL]	MIC (Staphylococcus aureus [4]) [µg/mL]	MIC (Pseudomonas aeruginosa) [µg/mL]	MIC (Staphylococcus aureus [5]) [µg/mL]	MIC (Acinetobacter baumannii) [µg/mL]	MIC (Bacillus subtilis) [µg/mL]	MIC (Escherichia coli) [µg/mL]	MIC [6] [µg/mL]	MIC (Serratia marcescens) [µg/mL]
Cn1c(/C=C/c2ccc([N+](=O)[O-])o2)nc2ccccc2c1=O	1 (≈ 3.36 µM)	0.5 (≈ 1.68 µM)	1 (≈ 3.36 µM)	2 (≈ 6.73 µM)	2 (≈ 6.73 µM)	1 (≈ 3.36 µM)	> 256	< 0.03	16 (≈ 53.8 µM)	> 256	> 256
Cc1ccc(NS(=O)(=O)c2ccc3c(c2)NC(=O)C(C)S3)c(C)c1 (stereo not drawn)	4 (≈ 11 µM)	> 64	> 64	32 (≈ 88.3 µM)	> 256	2 (≈ 5.52 µM)	> 256	< 0.03	> 256	> 256	> 256
CCC(NC(=O)Cc1c(C)c2cc3c(-c4ccc(Cl)cc4)coc3c(C)c2oc1=O)C(=O)O (stereo not drawn)	2.5 (≈ 5.34 µM)	2.5 (≈ 5.34 µM)	1 (≈ 2.14 µM)	5 (≈ 10.7 µM)	> 256	2.5 (≈ 5.34 µM)	> 256	> 64	> 256	> 256	> 256
CCC1Sc2ccc(S(=O)(=O)Nc3cc(Cl)ccc3C)cc2NC1=O (stereo not drawn)	16 (≈ 40.3 µM)	16 (≈ 40.3 µM)	> 64	> 64	> 256	4 (≈ 10.1 µM)	> 256	< 0.03	> 256	> 256	> 256
Cc1c(CC(=O)N2CCC(C(=O)O)CC2)c(=O)oc2c(C)c3occ(-c4ccc(Cl)cc4)c3cc12	2.5 (≈ 5.06 µM)	2.5 (≈ 5.06 µM)	1 (≈ 2.02 µM)	1.25 (≈ 2.53 µM)	> 256	2.5 (≈ 5.06 µM)	> 256	> 64	> 256	> 256	> 256
Cc1c(CC(=O)N[C@@H](C(=O)O)C(C)C)c(=O)oc2c(C)c3occ(-c4ccc(Cl)cc4)c3cc12	2.5 (≈ 5.19 µM)	2.5 (≈ 5.19 µM)	1 (≈ 2.07 µM)	1.25 (≈ 2.59 µM)	> 256	1.25 (≈ 2.59 µM)	> 256	> 64	> 256	> 256	> 256
O=C(Nc1nnc(-c2ccc(F)cc2)o1)c1cccc(C(F)(F)F)c1	1 (≈ 2.85 µM)	4 (≈ 11.4 µM)	0.5 (≈ 1.42 µM)	0.5 (≈ 1.42 µM)	> 256	0.5 (≈ 1.42 µM)	> 256	0.5 (≈ 1.42 µM)	> 256	> 256	> 256
CCCc1ccc(C)c(Oc2ccc(Cl)cc2NC(=O)c2cc(Cl)cc(Br)c2O)c1	0.06 (≈ 0.118 µM)	0.06 (≈ 0.118 µM)	0.5 (≈ 0.982 µM)	0.125 (≈ 0.245 µM)	16 (≈ 31.4 µM)	0.25 (≈ 0.491 µM)	16 (≈ 31.4 µM)	< 0.03	8 (≈ 15.7 µM)	16 (≈ 31.4 µM)	16 (≈ 31.4 µM)
Cc1ccc(-c2nnc(NC(=O)c3nc4ccccc4s3)o2)c(C)c1	0.25 (≈ 0.713 µM)	0.25 (≈ 0.713 µM)	0.5 (≈ 1.43 µM)	0.5 (≈ 1.43 µM)	> 256	0.5 (≈ 1.43 µM)	> 256	0.5 (≈ 1.43 µM)	> 256	> 256	> 256
O=C(Nc1nnc(-c2ccccc2Cl)o1)c1nc2ccccc2s1	2 (≈ 5.61 µM)	32 (≈ 89.7 µM)	0.5 (≈ 1.4 µM)	2 (≈ 5.61 µM)	> 256	2 (≈ 5.61 µM)	> 256	0.5 (≈ 1.4 µM)	> 256	> 256	> 256
CSc1nc2ccc(NC(=O)c3ccc([N+](=O)[O-])o3)cc2s1	1 (≈ 2.98 µM)	1 (≈ 2.98 µM)	0.5 (≈ 1.49 µM)	1 (≈ 2.98 µM)	128 (≈ 382 µM)	1 (≈ 2.98 µM)	12 (≈ 35.8 µM)	0.06 (≈ 0.179 µM)	256 (≈ 763 µM)	32 (≈ 95.4 µM)	32 (≈ 95.4 µM)
O=C(Nc1nnc(-c2ccc(Cl)cc2)o1)c1cccc(Br)c1	2 (≈ 5.28 µM)	2 (≈ 5.28 µM)	0.5 (≈ 1.32 µM)	0.5 (≈ 1.32 µM)	> 256	0.5 (≈ 1.32 µM)	> 256	0.5 (≈ 1.32 µM)	> 256	> 256	> 256
O=C(Nc1nnc(-c2ccc(Cl)cc2)o1)c1cccc(Cl)c1	0.125 (≈ 0.374 µM)	0.125 (≈ 0.374 µM)	0.5 (≈ 1.5 µM)	0.25 (≈ 0.748 µM)	> 256	0.5 (≈ 1.5 µM)	> 256	0.5 (≈ 1.5 µM)	> 256	> 256	> 256
O=C(Nc1ccc(Cl)cc1)c1cc(Br)cc(Br)c1O	1 (≈ 2.47 µM)	1 (≈ 2.47 µM)	0.5 (≈ 1.23 µM)	4 (≈ 9.87 µM)	16 (≈ 39.5 µM)	1 (≈ 2.47 µM)	16 (≈ 39.5 µM)	< 0.03	8 (≈ 19.7 µM)	16 (≈ 39.5 µM)	16 (≈ 39.5 µM)
Cc1ccc(C)c(NS(=O)(=O)c2ccc3c(c2)NCC(C)C(=O)S3)c1 (stereo not drawn)	32 (≈ 85 µM)	> 64	> 64	16 (≈ 42.5 µM)	> 256	2 (≈ 5.31 µM)	> 256	< 0.03	> 256	> 256	> 256
Cc1c(CC(=O)O)c(=O)oc2c(C)c3occ(-c4ccc(Br)cc4)c3cc12	16 (≈ 37.4 µM)	2 (≈ 4.68 µM)	1 (≈ 2.34 µM)	2 (≈ 4.68 µM)	> 256	2 (≈ 4.68 µM)	> 256	> 64	> 256	> 256	> 256
Cc1ccc(-c2coc3c(C)c4oc(=O)c(CCC(=O)O)c(C)c4cc23)cc1	1 (≈ 2.66 µM)	2 (≈ 5.31 µM)	1 (≈ 2.66 µM)	2 (≈ 5.31 µM)	> 256	1 (≈ 2.66 µM)	> 256	> 64	> 256	> 256	> 256
Cc1ccccc1NS(=O)(=O)c1ccc2c(c1)NC(=O)C(C)S2 (stereo not drawn)	1.2 (≈ 3.44 µM)	1.2 (≈ 3.44 µM)	> 64	1.2 (≈ 3.44 µM)	> 256	1.2 (≈ 3.44 µM)	> 256	< 0.03	> 256	> 256	> 256
